Active and inactive are the calls of the source. No cut-off for these calls is given here.
Columns and labels:
[1] = biological target: T1, Metabotropic glutamate receptor 2 (Homo sapiens, UniProt Q14416); assay: Agonist activity at human mGlu 2 expressed in CHO cells assessed as [35S]GTPgammaS binding by liquid scintillation analysis; assay type: functional, cell-based
Outline: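 Membranes from butyrate-stimulated (5 mM, 24 h) CHO cells expressing human mGlu2. Preincubated 30 min at 30 °C in HEPES pH 7.4 with NaCl, MgCl2, 50 μM GDP and saponin; modulator 0.3 nM–50 μM, no added glutamate. [35S]GTPγS 0.1 nM final, 30 min at 30 °C, filtered, scintillation counted. Nonspecific binding defined with cold GTP; 11 concentrations in duplicate, ≥3 curves.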

[2] = biological target: T1, Metabotropic glutamate receptor 2; assay: Agonist activity at human mGlu 2 expressed in CHO cells by PAM assay relative to glutamate; assay type: functional, cell-based
Outline: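 The assay measured [35S]GTPγS binding to membranes from CHO cells expressing human mGluR2. Cells were butyrate-stimulated (5 mM, 24 h) before membranes were prepared. Membranes were preincubated for 30 min at 30 °C in HEPES pH 7.4 buffer (NaCl, MgCl2, 50 μM GDP) with compound (0.3 nM–50 μM, 11 concentrations) plus EC25 glutamate. [35S]GTPγS (0.1 nM final) was then added for 30 min at 30 °C. Bound label was collected by filtration and counted. Runs were done at least in triplicate with duplicate points, and a four-parameter logistic fit gave the values.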

[3] = Metabolic stability of human liver microsomes assessed as compound metabolized at 5 uM after 15 mins; assay type: ADME, Microsome; conditions: read-out: Drug metabolism
Outline: (§1)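 Test compound at 5 μM incubated 15 min with rat or human liver microsomes; read-out is percent of compound metabolized.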

[4] = Metabolic stability of Sprague-Dawley rat liver microsomes assessed as compound metabolized at 5 uM after 15 mins; assay type: ADME, Microsome; conditions: read-out: Drug metabolism; outline: as §1
[5] = biological target: Metabotropic glutamate receptor 1 (Homo sapiens) (UniProt Q13255); assay: Agonist activity at human mGlu 1 expressed in HEK293 cells at 10 uM by Ca+2 assay; assay type: functional, cell-based
Chain of Metabotropic glutamate receptor 1 (Homo sapiens) (Q13255 19-1194 limits assumed): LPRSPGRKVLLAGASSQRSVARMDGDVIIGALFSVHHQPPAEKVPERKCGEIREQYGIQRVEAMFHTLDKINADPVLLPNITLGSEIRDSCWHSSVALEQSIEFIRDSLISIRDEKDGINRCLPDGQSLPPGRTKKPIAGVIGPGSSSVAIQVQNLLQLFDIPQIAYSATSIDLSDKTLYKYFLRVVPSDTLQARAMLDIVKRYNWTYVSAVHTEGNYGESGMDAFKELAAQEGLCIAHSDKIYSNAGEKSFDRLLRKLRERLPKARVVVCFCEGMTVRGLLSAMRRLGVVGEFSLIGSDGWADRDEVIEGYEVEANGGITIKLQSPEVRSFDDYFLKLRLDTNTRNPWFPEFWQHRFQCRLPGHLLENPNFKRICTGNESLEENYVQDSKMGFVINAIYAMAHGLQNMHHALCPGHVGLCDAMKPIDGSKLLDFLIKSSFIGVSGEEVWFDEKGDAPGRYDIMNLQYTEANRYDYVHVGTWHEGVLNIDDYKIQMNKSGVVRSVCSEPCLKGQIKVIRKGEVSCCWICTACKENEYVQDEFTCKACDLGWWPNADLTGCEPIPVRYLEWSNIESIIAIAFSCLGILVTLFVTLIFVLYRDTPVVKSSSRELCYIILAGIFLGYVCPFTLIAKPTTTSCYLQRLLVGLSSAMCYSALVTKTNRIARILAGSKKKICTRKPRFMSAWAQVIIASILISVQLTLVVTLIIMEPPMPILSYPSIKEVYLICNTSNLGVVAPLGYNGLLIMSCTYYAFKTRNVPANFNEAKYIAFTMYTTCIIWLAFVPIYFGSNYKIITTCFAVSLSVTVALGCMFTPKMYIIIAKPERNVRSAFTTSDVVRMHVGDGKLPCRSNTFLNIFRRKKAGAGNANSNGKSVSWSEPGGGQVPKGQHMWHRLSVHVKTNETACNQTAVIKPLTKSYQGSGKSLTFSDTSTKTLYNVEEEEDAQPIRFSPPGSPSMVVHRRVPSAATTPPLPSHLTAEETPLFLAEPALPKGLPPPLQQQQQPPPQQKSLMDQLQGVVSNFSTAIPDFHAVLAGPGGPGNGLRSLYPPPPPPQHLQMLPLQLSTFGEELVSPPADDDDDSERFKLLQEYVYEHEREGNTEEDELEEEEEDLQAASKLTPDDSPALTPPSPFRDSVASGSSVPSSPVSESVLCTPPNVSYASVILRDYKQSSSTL
Outline: (§2)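 Ca2+ assays on human mGlu1, mGlu3, mGlu5, mGlu7 or mGlu8 receptors, each expressed in HEK293 cells; compound tested at 10 μM for agonist and antagonist activity.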

[6] = biological target: Metabotropic glutamate receptor 3 (Homo sapiens) (UniProt Q14832); assay: Agonist activity at human mGlu 3 expressed in HEK293 cells at 10 uM by Ca+2 assay; assay type: functional, cell-based; outline: as §2
[7] = biological target: Metabotropic glutamate receptor 5 (Homo sapiens) (UniProt P41594); assay: Agonist activity at human mGlu 5 expressed in HEK293 cells at 10 uM by Ca+2 assay; assay type: functional, cell-based; outline: as §2
Chain of Metabotropic glutamate receptor 5 (Homo sapiens) (P41594 21-1212 limits assumed): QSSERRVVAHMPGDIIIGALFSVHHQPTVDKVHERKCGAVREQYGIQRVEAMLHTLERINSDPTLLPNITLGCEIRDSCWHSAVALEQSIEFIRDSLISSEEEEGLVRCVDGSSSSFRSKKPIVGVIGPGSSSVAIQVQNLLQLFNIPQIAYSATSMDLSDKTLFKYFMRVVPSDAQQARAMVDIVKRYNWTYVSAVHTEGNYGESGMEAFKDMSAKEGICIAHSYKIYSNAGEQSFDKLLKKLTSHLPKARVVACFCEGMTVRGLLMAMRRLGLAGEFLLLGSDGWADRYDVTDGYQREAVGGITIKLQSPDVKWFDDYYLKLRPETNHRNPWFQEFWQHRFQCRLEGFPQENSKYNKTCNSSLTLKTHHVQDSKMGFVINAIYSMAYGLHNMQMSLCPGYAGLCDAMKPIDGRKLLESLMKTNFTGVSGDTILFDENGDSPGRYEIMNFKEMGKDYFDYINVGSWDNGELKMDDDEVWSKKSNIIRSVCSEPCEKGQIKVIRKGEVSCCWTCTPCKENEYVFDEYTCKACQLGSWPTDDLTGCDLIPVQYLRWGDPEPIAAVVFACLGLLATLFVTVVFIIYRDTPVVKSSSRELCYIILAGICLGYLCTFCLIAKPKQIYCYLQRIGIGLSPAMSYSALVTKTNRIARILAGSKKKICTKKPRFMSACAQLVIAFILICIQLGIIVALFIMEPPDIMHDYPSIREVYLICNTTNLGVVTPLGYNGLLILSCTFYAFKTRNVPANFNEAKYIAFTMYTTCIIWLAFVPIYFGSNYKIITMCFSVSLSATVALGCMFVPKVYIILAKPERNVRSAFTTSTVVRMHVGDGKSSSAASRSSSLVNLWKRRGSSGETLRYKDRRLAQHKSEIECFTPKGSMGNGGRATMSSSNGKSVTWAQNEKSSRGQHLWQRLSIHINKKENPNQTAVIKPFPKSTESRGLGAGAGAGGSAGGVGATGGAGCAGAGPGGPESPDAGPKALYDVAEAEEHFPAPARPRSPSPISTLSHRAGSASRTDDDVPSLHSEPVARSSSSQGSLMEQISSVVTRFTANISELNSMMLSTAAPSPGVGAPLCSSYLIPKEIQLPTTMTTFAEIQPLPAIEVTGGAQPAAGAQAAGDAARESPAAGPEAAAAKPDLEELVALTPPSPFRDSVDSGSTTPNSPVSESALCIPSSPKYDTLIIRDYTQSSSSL

[8] = biological target: T2, Metabotropic glutamate receptor 7 (Homo sapiens, UniProt Q14831); assay: Agonist activity at human mGlu 7 expressed in HEK293 cells by Ca+2 assay; assay type: functional, cell-based
T2 sequence (Q14831 whole entry): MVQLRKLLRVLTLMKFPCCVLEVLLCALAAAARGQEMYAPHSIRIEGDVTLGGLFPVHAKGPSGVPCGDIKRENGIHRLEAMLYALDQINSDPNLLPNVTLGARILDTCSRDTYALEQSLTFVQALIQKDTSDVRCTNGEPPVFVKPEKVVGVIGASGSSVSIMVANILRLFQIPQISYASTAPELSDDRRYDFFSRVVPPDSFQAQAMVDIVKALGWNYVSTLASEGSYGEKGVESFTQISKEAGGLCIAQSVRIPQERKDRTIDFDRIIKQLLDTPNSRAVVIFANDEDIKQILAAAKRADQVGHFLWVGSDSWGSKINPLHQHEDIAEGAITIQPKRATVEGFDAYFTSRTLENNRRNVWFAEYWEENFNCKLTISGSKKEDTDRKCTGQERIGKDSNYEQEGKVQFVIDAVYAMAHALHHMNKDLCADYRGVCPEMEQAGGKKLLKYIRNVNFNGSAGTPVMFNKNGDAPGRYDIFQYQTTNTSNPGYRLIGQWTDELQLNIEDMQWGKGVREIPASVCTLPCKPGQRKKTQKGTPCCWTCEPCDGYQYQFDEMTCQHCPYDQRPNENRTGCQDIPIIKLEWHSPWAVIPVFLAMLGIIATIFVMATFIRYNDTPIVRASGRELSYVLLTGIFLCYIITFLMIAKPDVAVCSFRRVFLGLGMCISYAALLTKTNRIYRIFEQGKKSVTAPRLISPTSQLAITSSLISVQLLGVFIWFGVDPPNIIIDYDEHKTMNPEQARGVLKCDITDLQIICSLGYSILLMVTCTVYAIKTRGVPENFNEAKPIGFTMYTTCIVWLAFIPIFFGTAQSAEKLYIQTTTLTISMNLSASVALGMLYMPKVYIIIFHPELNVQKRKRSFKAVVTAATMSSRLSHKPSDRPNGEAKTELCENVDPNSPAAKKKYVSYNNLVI

[9] = biological target: Metabotropic glutamate receptor 8 (Homo sapiens) (UniProt O00222); assay: Agonist activity at human mGlu 8 expressed in HEK293 cells at 10 uM by Ca+2 assay; assay type: functional, cell-based; outline: as §2
Chain of Metabotropic glutamate receptor 8 (Homo sapiens) (O00222 whole entry): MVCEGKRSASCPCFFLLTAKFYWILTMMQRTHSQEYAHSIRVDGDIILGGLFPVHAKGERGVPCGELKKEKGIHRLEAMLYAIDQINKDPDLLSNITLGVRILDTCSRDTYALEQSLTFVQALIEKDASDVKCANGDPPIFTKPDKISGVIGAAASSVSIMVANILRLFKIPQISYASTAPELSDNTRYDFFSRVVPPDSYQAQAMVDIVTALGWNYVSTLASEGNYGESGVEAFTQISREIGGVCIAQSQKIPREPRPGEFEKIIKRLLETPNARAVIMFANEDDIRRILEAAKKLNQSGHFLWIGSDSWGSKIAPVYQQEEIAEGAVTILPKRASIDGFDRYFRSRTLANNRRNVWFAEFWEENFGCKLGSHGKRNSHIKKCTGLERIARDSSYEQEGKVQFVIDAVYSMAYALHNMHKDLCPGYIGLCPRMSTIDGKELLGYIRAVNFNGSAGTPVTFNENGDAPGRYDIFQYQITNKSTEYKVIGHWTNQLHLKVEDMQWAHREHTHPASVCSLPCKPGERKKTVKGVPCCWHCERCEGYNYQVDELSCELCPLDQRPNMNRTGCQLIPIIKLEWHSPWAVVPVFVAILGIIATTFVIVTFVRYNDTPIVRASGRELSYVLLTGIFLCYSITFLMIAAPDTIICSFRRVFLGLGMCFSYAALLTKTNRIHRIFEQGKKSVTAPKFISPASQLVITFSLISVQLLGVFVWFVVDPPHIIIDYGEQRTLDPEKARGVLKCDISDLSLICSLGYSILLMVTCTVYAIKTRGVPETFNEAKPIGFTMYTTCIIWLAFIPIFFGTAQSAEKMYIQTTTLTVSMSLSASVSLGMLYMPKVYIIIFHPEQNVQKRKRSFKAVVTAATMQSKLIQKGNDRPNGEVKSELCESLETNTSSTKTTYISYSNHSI

[10] = biological target: Metabotropic glutamate receptor 4 (Homo sapiens) (UniProt Q14833); assay: Agonist activity at human mGlu 4 expressed in L929 cells assessed as [35S]GTPgammaS binding by liquid scintillation counting; assay type: functional, cell-based
Chain of Metabotropic glutamate receptor 4 (Homo sapiens) (Q14833 whole entry): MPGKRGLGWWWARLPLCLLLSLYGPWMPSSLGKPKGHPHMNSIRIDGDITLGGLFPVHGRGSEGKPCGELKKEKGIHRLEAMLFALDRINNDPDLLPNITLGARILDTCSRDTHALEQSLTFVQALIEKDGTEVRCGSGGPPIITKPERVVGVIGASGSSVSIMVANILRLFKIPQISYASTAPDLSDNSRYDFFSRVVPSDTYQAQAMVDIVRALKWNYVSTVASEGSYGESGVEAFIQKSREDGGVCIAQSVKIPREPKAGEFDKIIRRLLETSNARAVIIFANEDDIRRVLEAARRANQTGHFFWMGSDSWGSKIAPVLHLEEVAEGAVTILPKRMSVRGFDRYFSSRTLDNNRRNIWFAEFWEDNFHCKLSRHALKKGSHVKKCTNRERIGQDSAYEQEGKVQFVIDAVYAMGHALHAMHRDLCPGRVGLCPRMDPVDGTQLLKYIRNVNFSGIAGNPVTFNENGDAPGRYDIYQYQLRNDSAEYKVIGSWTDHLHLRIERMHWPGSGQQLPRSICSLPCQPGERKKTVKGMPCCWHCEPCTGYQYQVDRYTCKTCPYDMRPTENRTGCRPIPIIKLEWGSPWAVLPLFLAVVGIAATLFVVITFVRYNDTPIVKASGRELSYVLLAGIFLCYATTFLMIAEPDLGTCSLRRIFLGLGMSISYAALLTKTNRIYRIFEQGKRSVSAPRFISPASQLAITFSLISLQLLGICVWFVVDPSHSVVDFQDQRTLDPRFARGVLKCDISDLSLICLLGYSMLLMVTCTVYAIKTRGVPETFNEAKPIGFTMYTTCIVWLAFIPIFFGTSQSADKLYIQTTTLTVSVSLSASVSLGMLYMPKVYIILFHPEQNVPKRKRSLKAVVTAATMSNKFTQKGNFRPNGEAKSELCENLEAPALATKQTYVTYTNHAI
Outline: (§3)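 [35S]GTPγS functional assays on human mGlu4 or rat mGlu6 receptors expressed in L929 or CHO cells; agonist and antagonist modes tested at 10 μM.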

[11] = biological target: Metabotropic glutamate receptor 6 (Rattus norvegicus) (UniProt P35349); assay: Agonist activity at rat mGlu 6 expressed in CHO cells assessed as [35S]GTPgammaS binding by liquid scintillation counting; assay type: functional, cell-based; outline: as §3
[12] = Cmax in Sprague-Dawley rat at 10 mg/kg, po and 2.5 mg/kg, iv; assay type: ADME, organism-based; conditions: in vivo
Outline: (§4)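 Rat PK: compounds formulated in 20% HP-β-CD at pH 4 and given orally and intravenously. Values are geometric means of at least two runs ± SEM.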

[13] = Tmax in Sprague-Dawley rat at 10 mg/kg, po and 2.5 mg/kg, iv; assay type: ADME, organism-based; conditions: in vivo; outline: as §4
[14] = AUC (0 to infinity) in Sprague-Dawley rat at 10 mg/kg, po and 2.5 mg/kg, iv; assay type: ADME, organism-based; conditions: plasma; outline: as §4
[15] = Half life in Sprague-Dawley rat at 10 mg/kg, po and 2.5 mg/kg, iv; assay type: ADME, organism-based; conditions: in vivo; outline: as §4
[16] = Clearance in Sprague-Dawley rat at 10 mg/kg, po and 2.5 mg/kg, iv; assay type: ADME, organism-based; conditions: in vivo
[17] = Drug uptake in Sprague-Dawley rat brain at 10 mg/kg, sc after 1 hr; assay type: ADME, organism-based; parameters: dose 10 mg/kg, route subcutaneous; conditions: read-out: Drug uptake
Outline: (§5)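 Brain exposure in male Sprague-Dawley rats after a 10 mg/kg subcutaneous dose, vehicle 20% HP-β-CD at pH 4. Brain level measured in ng/g alongside plasma in ng/mL; geometric mean of at least two runs ± SEM.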

[18] = Drug uptake in Sprague-Dawley rat brain at 10 mg/kg, sc after 2 hrs; assay type: ADME, organism-based; parameters: dose 10 mg/kg, route subcutaneous; conditions: read-out: Drug uptake; outline: as §5
[19] = Drug uptake in Sprague-Dawley rat brain at 10 mg/kg, sc after 4 hrs; assay type: ADME, organism-based; parameters: dose 10 mg/kg, route subcutaneous; conditions: read-out: Drug uptake; outline: as §5
[20] = Plasma concentration in Sprague-Dawley rat at 10 mg/kg, sc after 1 hr; assay type: ADME, organism-based; parameters: dose 10 mg/kg, route subcutaneous
Outline: (§6)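 Male Sprague−Dawley rats given 10 mg/kg subcutaneously, vehicle 20% HP-β-CD at pH 4. Plasma (ng/mL) and brain (ng/g) drug levels determined at the listed post-dose time; B/P ratio derived from them. Values are geometric means of at least two runs ± SEM.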

[21] = Plasma concentration in Sprague-Dawley rat at 10 mg/kg, sc after 2 hrs; assay type: ADME, organism-based; parameters: dose 10 mg/kg, route subcutaneous; outline: as §6
[22] = Plasma concentration in Sprague-Dawley rat at 10 mg/kg, sc after 4 hrs; assay type: ADME, organism-based; parameters: dose 10 mg/kg, route subcutaneous; outline: as §6
[23] = Ratio of drug level in brain to plasma of Sprague-Dawley rat at 10 mg/kg, sc after 1 hr; assay type: ADME, organism-based; parameters: dose 10 mg/kg, route subcutaneous; conditions: read-out: BPR; outline: as §6
[24] = Ratio of drug level in brain to plasma of Sprague-Dawley rat at 10 mg/kg, sc after 2 hrs; assay type: ADME, organism-based; parameters: dose 10 mg/kg, route subcutaneous; conditions: read-out: BPR; outline: as §6
[25] = Ratio of drug level in brain to plasma of Sprague-Dawley rat at 10 mg/kg, sc after 4 hrs; assay type: ADME, organism-based; parameters: dose 10 mg/kg, route subcutaneous; conditions: brain and plasma, read-out: BPR; outline: as §6
[26] = biological target: Metabotropic glutamate receptor 1 (Homo sapiens) (UniProt Q13255); assay: Antagonist activity at human mGlu 1 expressed in HEK293 cells at 10 uM by Ca+2 assay; assay type: functional, cell-based; outline: as §2
[27] = biological target: Metabotropic glutamate receptor 3 (Homo sapiens) (UniProt Q14832); assay: Antagonist activity at human mGlu 3 expressed in HEK293 cells at 10 uM by Ca+2 assay; assay type: functional, cell-based; outline: as §2
[28] = biological target: Metabotropic glutamate receptor 5 (Homo sapiens) (UniProt P41594); assay: Antagonist activity at human mGlu 5 expressed in HEK293 cells at 10 uM by Ca+2 assay; assay type: functional, cell-based; outline: as §2
[29] = biological target: T2, Metabotropic glutamate receptor 7; assay: Antagonist activity at human mGlu 7 expressed in HEK293 cells at 10 uM by Ca+2 assay; assay type: functional, cell-based; outline: as §2
[30] = biological target: Metabotropic glutamate receptor 8 (Homo sapiens) (UniProt O00222); assay: Antagonist activity at human mGlu 8 expressed in HEK293 cells at 10 uM by Ca+2 assay; assay type: functional, cell-based; outline: as §2
[31] = biological target: Metabotropic glutamate receptor 4 (Homo sapiens) (UniProt Q14833); assay: Antagonist activity at human mGlu 4 expressed in L929 cells assessed inhibition of [35S]GTPgammaS binding by liquid scintillation counting; assay type: functional, cell-based; outline: as §3
[32] = biological target: Metabotropic glutamate receptor 6 (Rattus norvegicus) (UniProt P35349); assay: Antagonist activity at rat mGlu 6 expressed in CHO cells assessed as inhibition of [35S]GTPgammaS binding by liquid scintillation counting; assay type: functional, cell-based; outline: as §3
[33] = Oral bioavailability in Sprague-Dawley rat at 10 mg/kg; assay type: ADME, organism-based; conditions: in vivo
Outline: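 Male Sprague-Dawley rats given 10 mg/kg orally and/or 1.25 mg/kg intravenously; compound formulated in 20% HP-β-CD at pH 4. Cmax, tmax, AUC0−inf, t1/2, clearance and oral bioavailability F derived from plasma levels; geometric mean of at least two runs ± SEM.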

Question: With `O[C@H]1CC[C@H](n2ccc3cc(-c4ccn5c(CC(F)(F)F)cnc5c4Cl)ccc32)CC1` as the compound, how does the EC50 [1] read?
Answer: 160 nM

Question: And the Emax [2]?
Answer: 244%

Question: And the metabolised at 0.25 h, 5 µM [3]?
Answer: 14%

Question: What about the metabolised at 0.25 h, 5 µM [4] of the same compound?
Answer: 8%

Question: What about the Activity [5] of the same compound?
Answer: inactive

Question: And the Activity [6]?
Answer: inactive

Question: And the Activity [7]?
Answer: inactive

Question: And the EC50 [8]?
Answer: 5200 nM

Question: And the Activity [9]?
Answer: inactive

Question: And the Activity [10]?
Answer: inactive

Question: What about the Activity [11] of the same compound?
Answer: inactive

Question: And the Cmax [12]?
Answer: 1140 ng/mL

Question: What about the Tmax [13] of the same compound?
Answer: 3.3 h

Question: What about the AUC(0-inf) [14] of the same compound?
Answer: 10600 ng·h/mL

Question: What about the half-life [15] of the same compound?
Answer: 4.3 h

Question: And the clearance [16]?
Answer: 15 mL/min/kg

Question: And the concentration at 1 h [17]?
Answer: 932 ng/g

Question: And the concentration at 2 h [18]?
Answer: 1040 ng/g

Question: And the concentration at 4 h [19]?
Answer: 843 ng/g

Question: And the concentration at 1 h [20]?
Answer: 3810 ng/mL

Question: What about the concentration at 2 h [21] of the same compound?
Answer: 3730 ng/mL

Question: And the concentration at 4 h [22]?
Answer: 1950 ng/mL

Question: And the Kp at 1 h [23]?
Answer: 0.2

Question: And the Kp at 2 h [24]?
Answer: 0.3

Question: And the Kp at 4 h [25]?
Answer: 0.4

Question: What about the Activity [26] of the same compound?
Answer: inactive

Question: What about the Activity [27] of the same compound?
Answer: inactive

Question: And the Activity [28]?
Answer: inactive

Question: What about the Activity [29] of the same compound?
Answer: inactive

Question: What about the Activity [30] of the same compound?
Answer: inactive

Question: What about the Activity [31] of the same compound?
Answer: inactive

Question: And the Activity [32]?
Answer: inactive

Question: And the bioavailability [33]?
Answer: 100%

Reference: ChEMBL document CHEMBL2150909, “Imidazo[1,2-a]pyridines: orally active positive allosteric modulators of the metabotropic glutamate 2 receptor” (J Med Chem, 2012)
